In ChEMBL document CHEMBL1649184, “Mutations in the nonstructural protein 3A confer resistance to the novel enterovirus replication inhibitor TTP-8307” (Antimicrob Agents Chemother, 2009):
The source made the active and inactive calls. No cut-off for these calls is given here.

Experiments:
rhinovirus A29 = assay: Antiviral activity against Human rhinovirus 29 infected in african green monkey Vero cells assessed as inhibition of virus-induced cytopathic effect after 3 days by MTS-based CPE reduction assay; type: functional, organism-based; conditions: Rhinovirus A, 72 h
Summary of the method: (§1)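 Confluent cells infected with 100 CCID50 virus; 2 h adsorption at 37°C (35°C for rhinovirus), then inoculum removed and serial compound dilutions added. Incubated 3 days at 37°C until full CPE in virus controls. MTS/PMS added for 2 h, OD498 read; % CPE from cell and virus controls; EC50 as 50% protection, by logarithmic interpolation. Mean of ≥3 independent experiments.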

Coxsackievirus B3 [1] = assay: Antiviral activity against Human coxsackievirus B3 harboring wild type nonstructural protein 3A infected in african green monkey Vero cells assessed as inhibition of virus-induced cytopathic effect after 3 days by plaque assay; type: functional, organism-based; conditions: Enterovirus B, 72 h
rhinovirus A89 = assay: Antiviral activity against Human rhinovirus 89 infected in african green monkey Vero cells assessed as inhibition of virus-induced cytopathic effect after 3 days by MTS-based CPE reduction assay; type: functional, organism-based; conditions: Rhinovirus A, 72 h; summary of the method: as §1
Coxsackievirus B3 [2] = assay: Antiviral activity against Human coxsackievirus B3 harboring nonstructural protein 3A H57Y mutant infected in african green monkey Vero cells assessed as inhibition of virus-induced cytopathic effect after 3 days by plaque assay; type: functional, organism-based; conditions: Enterovirus B, 72 h
[3] = system: Coxsackievirus B3 (strain Nancy); assay: Antiviral activity against Coxsackievirus B3 (strain Nancy) infected in buffalo green monkey cells assessed as inhibition of viral RNA accumulation at 25 uM by luciferase reporter gene assay; type: functional, cell-based
Summary of the method: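 BGM cells transfected with RNA from SalI-linearized CVB3 subgenomic replicon with luciferase replacing P1, with or without 25 µM compound. At set times post-transfection, cells washed with PBS, lysed, and luciferase measured as relative light units. Averages ± SD of three independent experiments.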

rhinovirus A63 = assay: Antiviral activity against Human rhinovirus 63 infected in african green monkey Vero cells assessed as inhibition of virus-induced cytopathic effect after 3 days by MTS-based CPE reduction assay; type: functional, organism-based; conditions: Rhinovirus A, 72 h; summary of the method: as §1
rhinovirus A15 = assay: Antiviral activity against Human rhinovirus 15 infected in african green monkey Vero cells assessed as inhibition of virus-induced cytopathic effect after 3 days by MTS-based CPE reduction assay; type: functional, organism-based; conditions: Rhinovirus A, 72 h; summary of the method: as §1
rhinovirus A41 = assay: Antiviral activity against Human rhinovirus 41 infected in african green monkey Vero cells assessed as inhibition of virus-induced cytopathic effect after 3 days by MTS-based CPE reduction assay; type: functional, organism-based; conditions: Rhinovirus A, 72 h; summary of the method: as §1
Vero [4] = assay: Antiviral activity against Coxsackievirus B3 (strain Nancy) infected in african green monkey Vero cells assessed as inhibition viral replication at 25 uM administered at 1 hr interval starting at 1 hr before viral infection measured within first 3 hrs postinfection; type: functional, cell-based
Summary of the method: (§2)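 Confluent Vero cells infected with 10⁴ CCID50 CVB3, 1 h adsorption at 37°C, inoculum replaced with medium. Compound (final 25 µM) added at 1-h intervals, starting 1 h before infection. At 8 h post-infection, supernatant and intracellular RNA collected and viral RNA quantified by one-step TaqMan qRT-PCR against a synthetic transcript standard curve; normalized to 0-h point; two independent experiments.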

[5] = system: Coxsackievirus B3 (strain Nancy); assay: Antiviral activity against Coxsackievirus B3 (strain Nancy) infected in buffalo green monkey cells assessed as inhibition of viral RNA accumulation at 2 mM by luciferase reporter gene assay; type: functional, cell-based
rhinovirus B72 = assay: Antiviral activity against Human rhinovirus 72 infected in african green monkey Vero cells assessed as inhibition of virus-induced cytopathic effect after 3 days by MTS-based CPE reduction assay; type: functional, organism-based; conditions: Rhinovirus B, 72 h; summary of the method: as §1
[6] = Antiviral activity against Human coxsackievirus A21 (strain Coe) infected in african green monkey Vero cells assessed as inhibition of virus-induced cytopathic effect after 3 days by MTS-based CPE reduction assay; type: functional, cell-based; conditions: Enterovirus C, 72 h
Summary of the method: (§3)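 Confluent cells infected with 100 CCID50 virus, adsorbed 2 h at 37°C, then virus removed and serial compound dilutions added (DMSO stocks diluted in MEM with 2% FBS). Incubated 3 days at 37°C until full CPE in virus controls. Viability read by MTS/PMS, OD498 after 2 h. EC50 by logarithmic interpolation of % CPE protection. Mean of at least three independent experiments.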

Coxsackievirus B3 [7] = assay: Inhibition of viral polyprotein synthesis in Coxsackievirus B3 (strain Nancy) infected in buffalo green monkey cells at 25 uM by SDS PAGE assay; type: functional, cell-based
Summary of the method: (§4)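 Confluent BGM cells infected with CVB3 at MOI 50. At 5 h, methionine starvation for 30 min, then 30-min [35S]Met pulse with or without 25 µM compound. At 6 h, lysed in Tris-HCl pH 7.4/NaCl/EDTA/NP-40/0.05% SDS buffer; translation products resolved by SDS-PAGE. Three independent experiments.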

[8] = Antiviral activity against Human enterovirus 71 (strain BRCR) infected in african green monkey Vero cells assessed as inhibition of virus-induced cytopathic effect after 3 days by MTS-based CPE reduction assay; type: functional, cell-based; conditions: Enterovirus A, 72 h; summary of the method: as §1
[9] = Antiviral activity against Coxsackievirus B3 (strain Nancy) infected in african green monkey Vero cells assessed as inhibition of virus-induced cytopathic effect after 3 days by MTS-based CPE reduction assay; type: functional, cell-based; conditions: Enterovirus B, 72 h; summary of the method: as §1
Coxsackievirus B3 [10] = assay: Inhibition of viral polyprotein processing in Coxsackievirus B3 (strain Nancy) infected in buffalo green monkey cells at 25 uM by SDS PAGE assay; type: functional, cell-based; summary of the method: as §4
Vero [11] = assay: Antiviral activity against Coxsackievirus B3 (strain Nancy) infected in african green monkey Vero cells assessed as inhibition viral replication at 25 uM administered at 1 hr interval starting at 3 hrs after viral infection; type: functional, cell-based; summary of the method: as §2
rhinovirus A85 = assay: Antiviral activity against Human rhinovirus 85 infected in african green monkey Vero cells assessed as inhibition of virus-induced cytopathic effect after 3 days by MTS-based CPE reduction assay; type: functional, organism-based; conditions: Rhinovirus A, 72 h; summary of the method: as §1
rhinovirus B86 = assay: Antiviral activity against Human rhinovirus 86 infected in african green monkey Vero cells assessed as inhibition of virus-induced cytopathic effect after 3 days by MTS-based CPE reduction assay; type: functional, organism-based; conditions: Rhinovirus B, 72 h; summary of the method: as §1
rhinovirus A45 = assay: Antiviral activity against Human rhinovirus 45 infected in african green monkey Vero cells assessed as inhibition of virus-induced cytopathic effect after 3 days by MTS-based CPE reduction assay; type: functional, organism-based; conditions: Rhinovirus A, 72 h; summary of the method: as §1
rhinovirus A39 = assay: Antiviral activity against Human rhinovirus 39 infected in african green monkey Vero cells assessed as inhibition of virus-induced cytopathic effect after 3 days by MTS-based CPE reduction assay; type: functional, organism-based; conditions: Rhinovirus A, 72 h; summary of the method: as §1
rhinovirus A2 = assay: Antiviral activity against Human rhinovirus 2 infected in african green monkey Vero cells assessed as inhibition of virus-induced cytopathic effect after 3 days by MTS-based CPE reduction assay; type: functional, organism-based; conditions: Rhinovirus A, 72 h; summary of the method: as §1
[12] = Antiviral activity against Human coxsackievirus A16 (strain G-10) A16 infected in african green monkey Vero cells assessed as inhibition of virus-induced cytopathic effect after 3 days by MTS-based CPE reduction assay; type: functional, cell-based; conditions: Enterovirus A, 72 h; summary of the method: as §1
rhinovirus B70 = assay: Antiviral activity against Human rhinovirus 70 infected in african green monkey Vero cells assessed as inhibition of virus-induced cytopathic effect after 3 days by MTS-based CPE reduction assay; type: functional, organism-based; conditions: Rhinovirus B, 72 h; summary of the method: as §1
rhinovirus A9 = assay: Antiviral activity against Human rhinovirus 9 infected in african green monkey Vero cells assessed as inhibition of virus-induced cytopathic effect after 3 days by MTS-based CPE reduction assay; type: functional, organism-based; conditions: Rhinovirus A, 72 h; summary of the method: as §1
Poliovirus 1 = assay: Antiviral activity against Human poliovirus 1 strain Sabin infected in african green monkey Vero cells assessed as inhibition of virus-induced cytopathic effect after 3 days by MTS-based CPE reduction assay; type: functional, cell-based; conditions: Enterovirus C, 72 h; summary of the method: as §3
rhinovirus B14 = assay: Antiviral activity against Human rhinovirus 14 infected in african green monkey Vero cells assessed as inhibition of virus-induced cytopathic effect after 3 days by MTS-based CPE reduction assay; type: functional, organism-based; conditions: Rhinovirus B, 72 h; summary of the method: as §1
Poliovirus 2 = assay: Antiviral activity against Human poliovirus 2 Sabin infected in african green monkey Vero cells assessed as inhibition of virus-induced cytopathic effect after 3 days by MTS-based CPE reduction assay; type: functional, organism-based; conditions: Enterovirus C, 72 h; summary of the method: as §3
Coxsackievirus B3 [13] = assay: Antiviral activity against Human coxsackievirus B3 harboring nonstructural protein 3A I8T mutant infected in african green monkey Vero cells assessed as inhibition of virus-induced cytopathic effect after 3 days by plaque assay; type: functional, organism-based; conditions: Enterovirus B, 72 h
Poliovirus 3 = assay: Antiviral activity against Human poliovirus 3 strain Sabin infected in african green monkey Vero cells assessed as inhibition of virus-induced cytopathic effect after 3 days by MTS-based CPE reduction assay; type: functional, organism-based; conditions: Enterovirus C, 72 h; summary of the method: as §3
Coxsackievirus B3 [14] = assay: Antiviral activity against Human coxsackievirus B3 harboring nonstructural protein 3A I54F mutant infected in african green monkey Vero cells assessed as inhibition of virus-induced cytopathic effect after 3 days by plaque assay; type: functional, organism-based; conditions: Enterovirus B, 72 h
Coxsackievirus B3 [15] = assay: Antiviral activity against Human coxsackievirus B3 harboring nonstructural protein 3A V45A mutant infected in african green monkey Vero cells assessed as inhibition of virus-induced cytopathic effect after 3 days by plaque assay; type: functional, organism-based; conditions: Enterovirus B, 72 h
Vero [16] = assay: Antiviral activity against Coxsackievirus B3 (strain Nancy) infected in african green monkey Vero cells assessed as inhibition of virus-induced cytopathic effect after 3 days by plaque assay; type: functional, cell-based
Summary of the method: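 Confluent Vero cells infected with CVB3 for 2 h at 37°C with gentle shaking, washed twice with PBS, then overlaid with 0.4% agar with or without compound. After 3-4 days, fixed with 4% formaldehyde, agar removed, Giemsa-stained and plaques counted. Read at day 3 post-infection; averages ± SD of three independent experiments.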

[17] = Antiviral activity against Human rhinovirus 42 infected in african green monkey Vero cells assessed as inhibition of virus-induced cytopathic effect after 3 days by MTS-based CPE reduction assay; type: functional, cell-based; conditions: Rhinovirus B, 72 h; summary of the method: as §1
[18] = Cytotoxicity against human HeLa cells; type: cell-based; conditions: read-out: TC50 (the source's name)
Summary of the method: (§5)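 Cytotoxicity measured on confluent Vero and HeLa cells, given as 50% cytotoxic concentration; solubility limit in assay medium 100 µM.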

[19] = Cytotoxicity against african green monkey Vero cells; type: cell-based; conditions: chlorocebus sabaeus, read-out: TC50 (the source's name); summary of the method: as §5

Row | Compound | EC50 (rhinovirus A29) [nM] | EC50 (Coxsackievirus B3 [1]) [nM] | EC50 (rhinovirus A89) [nM] | EC50 (Coxsackievirus B3 [2]) [µM] | EC50 (rhinovirus A63) [nM] | EC50 (rhinovirus A15) [nM] | EC50 (rhinovirus A41) [nM] | EC50 (rhinovirus B72) [nM] | EC50 [6] [nM] | EC50 [8] [nM] | EC50 [9] [nM] | EC50 (rhinovirus A85) [nM] | EC50 (rhinovirus B86) [nM] | EC50 (rhinovirus A45) [nM] | EC50 (rhinovirus A39) [nM] | EC50 (rhinovirus A2) [nM] | EC50 [12] [nM] | EC50 (Coxsackievirus B3 [13]) [nM] | EC50 (Coxsackievirus B3 [14]) [µM] | EC50 (Coxsackievirus B3 [15]) [µM] | further results
1 | C[C@@H](NC(=O)c1cccc(-c2cnc(-c3cc4ccccc4cn3)[nH]2)c1)c1ccc(F)cc1 | 770 | 1900 | > 50000 | 15.3 | 91 | > 50000 | > 50000 | > 50000 | 5340 | > 60000 | 1200 | 1220 | > 50000 | 990 | 650 | 800 | 850 | 6000 | 19.8 | 17.7 | inhibition [3]: Active; inhibition (Vero [4]): Active; inhibition [5]: Active; inhibition (Coxsackievirus B3 [7]): inactive; inhibition (Coxsackievirus B3 [10]): inactive; inhibition (Vero [11]): inactive; EC50 (rhinovirus B70): > 50000 nM; EC50 (rhinovirus A9): > 50000 nM; EC50 (Poliovirus 1): 510 nM; EC50 (rhinovirus B14): > 50000 nM; EC50 (Poliovirus 2): 580 nM; EC50 (Poliovirus 3): 270 nM; inhibition (Vero [16]): Dose-dependent effect; EC50 [17]: > 50000 nM
2 | Fc1cccc(F)c1C1SCc2nc3cc(C(F)(F)F)ccc3n21 (stereo not drawn) |  | 2900 |  | 3.4 |  |  |  |  |  |  |  |  |  |  |  |  |  | 2900 | 3.7 | 3.6 | 
3 | CC(C)S(=O)(=O)n1c(N)nc2ccc(/C(=N/O)c3ccccc3)cc21 [ENVIROXIME] | 29 | 500 | 100 | 1.7 | 27 | 42 | 27 | 720 | 480 | 150 | 1900 | 33 | 140 | 250 | 28 | 26 | 120 | 700 | 1.8 | 1.5 | EC50 (rhinovirus B70): 110 nM; EC50 (rhinovirus A9): 38 nM; EC50 (Poliovirus 1): 190 nM; EC50 (rhinovirus B14): 110 nM; EC50 (Poliovirus 2): 60 nM; EC50 (Poliovirus 3): 40 nM; EC50 [17]: 110 nM
4 | C[C@@H](NC(=O)c1cccc(-c2c[nH]c(-c3cc4ccccc4cn3)n2)c1)c1ccc(F)cc1 |  |  |  |  |  |  |  |  |  |  |  |  |  |  |  |  |  |  |  |  | CC50 [18]: > 100 µM; CC50 [19]: > 100 µM
